Results from ChEMBL document CHEMBL4513216, “Probing the Open Global Health Chemical Diversity Library for Multistage-Active Starting Points for Next-Generation Antimalarials” (ACS Infect Dis, 2020).

experiment: Toxicity liver stage against HepG2, at 10uM; assay type: cell-based; set-up: test concentration 10 uM, cell line HepG2-A16-CD81EGFP; conditions: human, HepG2-A16-CD81EGFP cells; read-out: INHIBITION
Procedure, shortened: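 Uninfected HepG2-A16-CD81EGFP cells, 3 × 10^3 per well, 1536-well, plated on prespotted compound at 10 μM final, parasite-free screening media added to match infected plates; puromycin 10 μM positive, DMSO 0.5% negative; run in parallel with 48 h PbLuc assay at 37 °C, 5% CO2; viability by CellTiter-Glo luminescence, normalized to controls.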

Structure (SMILES)	cytotoxicity at 10 µM
CN(C)C(=O)C1CN(Cc2ccsc2)Cc2ccnn2C1 (stereo not given)	-6.75%
Cc1nnc(N2C[C@H](Oc3ccccn3)[C@H]3OCCC[C@H]32)s1	10.7%
CO[C@H]1CN(C(C)C)C[C@@H]1NC(=O)c1cc(COc2ccccc2)[nH]n1	-2.43%
CSc1ncc(C(=O)N2C[C@@H](NC(C)=O)[C@H](c3ccc(C)cc3)C2)cn1	-0.645%
CN(C)S(=O)(=O)N1CCC(c2ccnc(Nc3ccccn3)n2)C1 (stereo not given)	3.25%
COc1ccc(CN(CCC#N)CCN2CCOCC2)cc1OC	-5.79%
CC(C)C(=O)N1CCN(C(=O)c2cc(Cl)no2)[C@H]2CS(=O)(=O)C[C@H]21	8.48%
Cn1ccnc1C1CCCN(C(=O)c2ccncc2F)C1 (stereo not given)	3.18%
O=S(=O)(NCCn1cc(C2CCOC2)nn1)c1ccc(Cl)cc1 (stereo not given)	-4.89%
O=C(c1ccsc1)N1CCC(c2nnc(C3CC3)o2)CC1	12.3%
COc1ccc(C(=O)NC2CC2)c(OC2CCN(C3CCC3)CC2)c1	0.542%
Cc1nn(C)c2c(N3CCC(C)CC3)nc(C3CC3)nc12	7.59%
CC(C)=CCN1CCN(C(=O)c2cc(C)n[nH]2)[C@H]2CS(=O)(=O)C[C@H]21	-6.9%
COc1ccccc1OC1(C(=O)O)CCN(c2ccccn2)CC1	4.52%
CC(=O)N1CCO[C@H]2[C@H](OCCCn3cccn3)CC[C@@H]21	7.16%
Cc1ncoc1C(=O)N1CCCC(c2ccc3c(N)nn(C)c3n2)C1 (stereo not given)	2.76%
COc1nn(C)c2c1CCCN(C(=O)c1cnccn1)C2	-84.3%
CCN1CCc2c(sc3c2C(=O)NC(C=Cc2ccccc2)N3)C1 (stereo not given)	4.73%
Cc1cc(N(C)C)nc(C2COCCN2Cc2cc(C)on2)n1 (stereo not given)	-3.55%
COCCN(C)C[C@@H]1CN(C(=O)c2ccc(O)c(Cl)c2)C[C@@H]1CO	10.5%
NC(=O)CN1CCCC(c2cncc(Nc3ncccn3)n2)C1 (stereo not given)	-2.61%
CCS(=O)(=O)N1CC[C@H]2O[C@H](c3nc(C)no3)CC[C@H]21	6.73%
CN1[C@H](CN2CCCC2)C[C@@H]2CN(Cc3ccoc3)CC[C@@H]21	-160%
Cc1cc(C)n(C2CN(C(=O)CN3C(=O)CSc4ccccc43)C2)n1	-6.53%
N#CCSCCCN1CCN(C(=O)c2ccccc2F)CC1	-147%
Cc1cncc(C(=O)N2C[C@@H]3CN(S(C)(=O)=O)CCO[C@@H]3C2)c1	-4.87%
Cn1nccc1-c1nnn2c1COCC(CNC1CCOCC1)C2 (stereo not given)	-103%
O=C(CCNc1ncccn1)Nc1ccc(Cn2cncn2)cc1	2.5%

Structure (SMILES)	cytotoxicity at 10 µM
CCc1nc(CN2CCCC(N(C)Cc3cnc(C)s3)C2)no1 (stereo not given)	2.89%
c1cn2c(n1)CN(Cc1ccsc1)CC(Cn1cncn1)C2 (stereo not given)	-74.8%
CCN(CCC#N)Cn1ncc2cn(-c3ccccc3)nc2c1=O	-14.5%
COc1cccc(C=CCCN2CCC(C(=O)N3CCCC3)CC2)c1	7.09%
CCCN1CCC(N2CCOC(Cc3cccc(OC)c3)C2)CC1 (stereo not given)	8.69%
Cc1nc(C)n(C2CCCN(C(=O)c3ncoc3C(C)C)C2)n1 (stereo not given)	-17%
CCn1nccc1CN(C)C(=O)Cn1nc(C)cc1C	6.18%
Cc1cnn(C2CCCN(C(=O)c3cc(C4CC4)on3)C2)c1 (stereo not given)	-11.4%
COc1ccc(CN2C[C@@H]3CN(C(=O)[C@H]4CCCO4)C[C@@H]3C2=O)cc1	-0.0368%
Cc1ccc(CNC(=O)NCc2csc(C)n2)cn1	-8.24%
CCOC(=O)N1CCC(C(=O)c2cc(F)ccc2F)CC1	-8.11%
COCCNC(=O)c1cc(OC)ccc1Br	-4.2%
COCc1nn(C)c2c1CN(Cc1cnn(C)c1)CC2	1.64%
Cc1occc1C(=O)N1C[C@@H](OCc2cccnc2)[C@H]2OCCC[C@@H]21	3.16%
O=C(C1CC1)N1C[C@H]2CNC[C@@]2(C(=O)NCCCc2ccccc2)C1	-0.371%
CCCNC(=O)c1nn(CC)cc1Cl	6.11%
CC(=O)N1CCN(C(C)c2ccc(Br)cc2)CC1 (stereo not given)	-5.63%
CCCc1cc(C(=O)N2Cc3ccccc3C2)[nH]n1	2.02%
COc1ccc(CN2C[C@H](O)C[C@H]2c2nc(-c3ccccc3)no2)cc1	0.223%
O=C(C(c1ccccc1)S(=O)(=O)c1ccccn1)N1CCCCC1 (stereo not given)	5.7%
CN1CCC2(COCc3cnc(-c4ccccc4)nc32)C1 (stereo not given)	-1.5%
CSCC[C@@H](CO)Nc1ccc(-c2nc(C3CC3)no2)cn1	0.957%
CC1CCc2nc(O)c(C(=O)NCCc3cccs3)cc2C1 (stereo not given)	0.106%
CN(C)C1CCN(C(=O)Cc2csc(-c3ncccn3)n2)CC1	-0.279%
CC(C)NC(=O)N1CCN(C(=O)N(C)C)CC2(CC(=O)N(C)C2)C1 (stereo not given)	-17.8%
CCOc1ncccc1NC(=O)c1sccc1C	-16.1%
COCCNC(=O)NCCCOC1CCCc2ccccc21 (stereo not given)	11.7%
